Experimental data taken from article PMC7135742 (Nature biomedical engineering, 2020).

What was measured:
pANXA2 in 4T1 cells = assay: Western blot of pANXA2 levels after insulin / PP2 treatment; format: cell-based, murine; conditions: 100 nM insulin 4 h, PP2 co-administration
Procedure, shortened: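 4T1 murine breast cancer cells serum-starved overnight, then treated with 100 nM insulin for 4 h or with PP2, following the same protocol as the insulin imaging study. Cells lysed by ultrasonic homogenisation in RIPA buffer (10 mM Tris-HCl, pH 8.0), and lysates resolved by SDS-PAGE and immunoblotted for pANXA2.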

[1] = test system: A549, MDA-MB-231, and 4T1; assay: Cellular uptake by fluorescence microscopy, solid cancer cell lines; format: cell-based; conditions: 1 μM cypate, all cells
Procedure, shortened: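 Cells were grown in medium with 10% FBS and penicillin/streptomycin (37°C, 5% CO2), then seeded overnight on 8-chamber slides. Compound stock was made in 20% DMSO in PBS (pH 7.4) and diluted into medium to 1 µM final, then incubated at 37°C for several time points. SYTO 13 nuclear stain was added for 45 min at 37°C before epifluorescence or confocal imaging.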

LS301 = assay: MST of LS301 with whole-cell lysate; conditions: reference: lysate of insulin-stimulated 4T1 cells; sites Y23
tumours = conditions: cited from earlier work
4T1 luc/GFP cells = assay: In vitro blocking study of LS301 uptake; format: cell-based, murine; conditions: 24 h, LS301 1 µM, blocking agent 50 µM
[2] = target: LS301 (cypate-cyclic(DCys-Gly-Arg-Asp-Ser-Pro-Cys)-Lys-OH); assay: MST

Chain of ANXA2 (endogenous, 4T1 cells) (P07356 whole entry, looked up, change not shown): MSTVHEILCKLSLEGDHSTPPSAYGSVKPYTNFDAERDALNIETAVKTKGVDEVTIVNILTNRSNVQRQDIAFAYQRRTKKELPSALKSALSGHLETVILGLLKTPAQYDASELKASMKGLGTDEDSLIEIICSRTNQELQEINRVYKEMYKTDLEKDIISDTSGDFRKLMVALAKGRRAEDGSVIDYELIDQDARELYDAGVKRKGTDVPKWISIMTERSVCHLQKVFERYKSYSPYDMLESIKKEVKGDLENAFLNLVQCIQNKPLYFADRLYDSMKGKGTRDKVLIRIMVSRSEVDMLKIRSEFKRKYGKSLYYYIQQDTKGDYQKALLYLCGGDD

For CC(C)(C)n1nc(-c2ccc(Cl)cc2)c2c(N)ncnc21 [PP2], the “effect on pANXA2 levels in 4T1 cells” value (pANXA2 in 4T1 cells) was “this effect was suppressed”.
For CC1(C)C(/C=C/C=C/C=C/C=C2/N(CCC(=O)O)c3ccc4ccccc4c3C2(C)C)=[N+](CCC(=O)[O-])c2ccc3ccccc3c21 [cypate], the “cellular retention of cypate alone” value [1] was “only transient retention in all cells”.
For “ANXA2 (endogenous, 4T1 cells) (from UniProt P07356) lysate of PP2-treated 4T1 cells”, the KD (LS301) was “weaker; reference 0.017 ± 0.004 nM”.
For Cypate-GRDSPK, the “retention of Cypate-GRDSPK in tumours” value (tumours) is listed as “the retention was transient”.
In the case of LCKLSL, the “blocking of LS301 binding and internalization in cells” value (4T1 luc/GFP cells) is reported as “inhibited the binding and internalization of LS301 in cells”.
Molecule “Purified ANXA2 protein (Annexin A2) (from UniProt P07355 1-339) (natural protein)” has a Kd [2] of 0.389 nM.
“Purified pANXA2 protein (Annexin A2 phosphorylated at tyrosine 23) (from UniProt P07355 1-339) (natural protein)” gave a Kd [2] of 0.075 nM.
For “insulin: stimulates tyrosine-23 phosphorylation of ANXA2”, the “effect on pANXA2 levels in 4T1 cells” value (pANXA2 in 4T1 cells) was “increased levels of pANXA2 relative to unstimulated cells”.
